Published values pooled from the literature.
Compare with care: the assays were run in different laboratories.
Route: oral

SMILES | system | conditions | bioavailability [%]
CNC(=O)c1cccc(-c2ccc([C@@H](O)[C@H]3O[C@H](CO)[C@@H](O)[C@H](O)[C@@H]3O)c(C)c2)c1 | male Sprague-Dawley rat, plasma | 10 mg/kg, single dose | 1.95
COCCOc1cc(CC2CCN(CCc3ccc4c(c3)C(=O)CCO4)CC2)ccc1Br.O=S(=O)(O)c1ccccc1 | male rat, plasma | 10 mg/kg | 7.3
CCOC(=O)[C@@]12C[C@@H]1[C@@H](n1ccc3c(NC)nc(C#Cc4ccc(Cl)s4)nc31)[C@H](O)[C@@H]2O | male Sprague-Dawley rat, plasma | 3 mg/kg | 92.3
Cn1cc(-c2cc(N3CCCS3(=O)=O)ccc2Oc2ccc(F)cc2F)c2c(F)c[nH]c2c1=O | Sprague-Dawley rat, plasma | 3 mg/kg | 20 to 30
CC1(C)CCN(c2c(C#N)c(=O)[nH]c3cccnc23)CC1 | male Wistar rat, plasma |  | 61
Oc1c(-c2cccnc2)cnn1-c1ccccn1 | rat, plasma | 30 mg/kg | 35
COCCOC(=O)C1=C(C)NC(C)=C(C(=O)OC(C)C)C1c1cccc([N+](=O)[O-])c1 (stereo not shown) | male Sprague-Dawley rat, plasma | 12 mg/kg | 21.9
N#Cc1ccc(-c2ccc(C[C@@H](C#N)NC(=O)C3(N)CCOCC3)cc2)cc1 | Sprague-Dawley rat, plasma | 3 mg/kg | 92
CC(C)(O)[C@H]1CC[C@H](Nc2ccc3ncc(-c4cccc(C(F)(F)F)c4)n3n2)CC1 | female Sprague-Dawley rat, plasma | 40 mg/kg | 39
COc1nc2[nH]c(C(F)(F)F)nc2nc1Nc1ccc(OC(F)(F)F)cc1F | Sprague-Dawley rat, serum | 5 mg/kg | 100
COc1ccc2c(=O)oc3c(OC)cc(CC(O)CN(C)C)c4c(=O)oc1c2c34 (stereo not shown) | rat, plasma |  | ~37
Cc1cn(-c2cc(NC(=O)c3cccc(-c4ccc5nc(NC(=O)C6CC6)sc5n4)c3)cc(C(F)(F)F)c2)cn1 | rat, serum | 2 mg/kg | 4.7
CCc1cc(OC)c2nccc(N3CCc4c(cc(Cn5ccnc5)cc4-c4cn(C)nc4C(F)(F)F)C3=O)c2c1 | male Sprague-Dawley rat, plasma | 50 mg/kg | 65
COc1ccc2c(Cc3ccccc3F)c3n(c(=O)c2c1OC)CCc1cc2c(cc1-3)OCO2 | rat, plasma | 5 mg/kg | 15
Oc1c(-n2ccnn2)cnn1-c1cc(N2CCOCC2)ncn1 | rat, plasma | 30 mg/kg | 34
Cc1cc(C(=O)O)nc(N2C[C@H]3C[C@@H](c4ccccc4C(F)(F)F)C[C@H]3C2)n1 | Sprague-Dawley rat, plasma | 12.7 µmol/kg, single dose | > 100
